Converted amounts (≈) assume the structure as drawn.
Key:
Staphylococcus aureus [1] = assay: In vitro antimicrobial activity against aerobic bacteria Staphylococcus aureus X400; assay type: functional
Streptococcus pyogenes [2] = assay: In vivo effective dose against experimental infections in rodent caused by Streptococcus pyogenes C203 when administered orally; assay type: functional; conditions: po
[3] = system: Haemophilus parainfluenzae; assay: In vitro antimicrobial activity against aerobic bacteria Haemophilus parainfluenzae 9796; assay type: functional
[4] = system: Fusobacterium necrophorum; assay: In vitro antimicrobial activity against anaerobic bacteria usobacterium necrophorum 6054A; assay type: functional
Streptococcus [5] = assay: In vitro antimicrobial activity against aerobic bacteria Streptococcus D 9960; assay type: functional
Haemophilus influenzae [6] = assay: In vitro antimicrobial activity against aerobic bacteria Haemophilus influenzae 465; assay type: functional
Streptococcus pneumoniae [7] = assay: In vivo effective dose against experimental infections in mice Streptococcus pneumoniae park when administered orally; assay type: functional; conditions: po
Chlamydia trachomatis = assay: In vitro antimicrobial activity against chlamydia trachomatis.; assay type: functional
Staphylococcus aureus [8] = assay: In vitro antimicrobial activity against aerobic bacteria Staphylococcus aureus 513E; assay type: functional
Streptococcus pneumoniae [9] = assay: In vitro antimicrobial activity against Streptococcus pneumoniae; assay type: functional
Clostridioides difficile = assay: In vitro antimicrobial activity against anaerobic bacteria Clostridium difficile 2994; assay type: functional
Staphylococcus aureus [10] = assay: In vitro antimicrobial activity against aerobic bacteria Staphylococcus aureus V41; assay type: functional
Staphylococcus aureus [11] = assay: In vitro antimicrobial activity against aerobic bacteria Staphylococcus aureus V135; assay type: functional
Streptococcus [12] = assay: In vitro antimicrobial activity against aerobic bacteria Streptococcus D 2041; assay type: functional
Fusobacterium = assay: In vitro antimicrobial activity against anaerobic bacteria fusobacterium symbiosum 1470; assay type: functional
Bacteroides fragilis [13] = assay: In vitro antimicrobial activity against anaerobic bacteria bacteroides fragilis 1936B,; assay type: functional
[14] = system: Prevotella melaninogenica; assay: In vitro antimicrobial activity against anaerobic bacteria bacteroides melaninogenicus 2736; assay type: functional
[15] = system: Peptoniphilus asaccharolyticus; assay: In vitro antimicrobial activity against anaerobic bacteria peptococcus asaccharolyticus 1302; assay type: functional
Enterococcus faecium = assay: In vitro antimicrobial activity against Streptococcus faecium X66; assay type: functional, streptococcus fae-cium
Haemophilus influenzae [16] = assay: In vitro antimicrobial activity against Haemophilus influenzae.; assay type: functional
Streptococcus pyogenes [17] = assay: In vivo effective dose against experimental infections in rodent caused by Streptococcus pyogenes C203 when administered sc; assay type: functional
[18] = system: Staphylococcus epidermidis; assay: In vitro antimicrobial activity against aerobic bacteria Streptococcus epi 270; assay type: functional
Streptococcus pneumoniae [19] = assay: In vivo effective dose against experimental infections in mice Streptococcus pneumoniae park when administered sc; assay type: functional
[20] = system: Staphylococcus epidermidis; assay: In vitro antimicrobial activity against aerobic bacteria Streptococcus epi 222; assay type: functional
[21] = system: Peptostreptococcus anaerobius; assay: In vitro antimicrobial activity against anaerobic bacteria eubacterium peptostreptococcus anaerobius 1428,; assay type: functional
Clostridium perfringens = assay: In vitro antimicrobial activity against anaerobic bacteria clostridium perfringens 81,; assay type: functional
Haemophilus influenzae [22] = assay: In vitro antimicrobial activity against aerobic bacteria Haemophilus influenzae MX366,; assay type: functional
[23] = In vitro antimicrobial activity against anaerobic bacteria peptostreptococcus intermedius 1264; assay type: functional
[24] = system: Bacteroides thetaiotaomicron; assay: In vitro antimicrobial activity against anaerobic bacteria bacteroides thetaiotaomicron 1438; assay type: functional
Streptococcus [25] = assay: In vitro antimicrobial activity against aerobic bacteria Streptococcus B 5; assay type: functional
Bacteroides fragilis [26] = assay: In vitro antimicrobial activity against anaerobic bacteria bacteroides fragilis 1877; assay type: functional
Staphylococcus aureus [27] = assay: In vitro antimicrobial activity against Staphylococcus aureus X1; assay type: functional
Staphylococcus aureus [28] = assay: In vitro antimicrobial activity against aerobic bacteria Staphylococcus aureus V140,; assay type: functional
Streptococcus [29] = assay: In vitro antimicrobial activity against aerobic bacteria Streptococcus D 8043; assay type: functional
Streptococcus pyogenes [30] = assay: In vitro antimicrobial activity against Streptococcus pyogenes C203; assay type: functional
[31] = system: Prevotella melaninogenica; assay: In vitro antimicrobial activity against anaerobic bacteria bacteroides melaninogenicus 1856,; assay type: functional
Streptococcus pneumoniae [32] = assay: In vitro antimicrobial activity against aerobic bacteria Streptococcus pneumoniae B1-438; assay type: functional, streptococcus pneum
Haemophilus influenzae [33] = assay: In vitro antimicrobial activity against aerobic bacteria Haemophilus influenzae 76; assay type: functional
Eikenella corrodens = assay: In vitro antimicrobial activity against anaerobic bacteria bacteroides corrodens 1874; assay type: functional
Phocaeicola vulgatus = assay: In vitro antimicrobial activity against anaerobic bacteria bacteroides vulgatus 1211; assay type: functional
[34] = system: Staphylococcus epidermidis; assay: In vitro antimicrobial activity against Staphylococcus epidermidis EPI1; assay type: functional
Collinsella aerofaciens = assay: In vitro antimicrobial activity against anaerobic bacteria eubacterium aerofaciens 1235; assay type: functional
Cutibacterium acnes = assay: In vitro antimicrobial activity against anaerobic bacteria propionibacterium acnes 79; assay type: functional
Clostridium septicum = assay: In vitro antimicrobial activity against anaerobic bacteria clostridium septicum 1128; assay type: functional
Bacteroides fragilis [35] = assay: In vitro antimicrobial activity against anaerobic bacteria bacteroides fragilis 111; assay type: functional
Streptococcus [36] = assay: In vitro antimicrobial activity against aerobic bacteria Streptococcus B 14; assay type: functional
Anaerococcus prevotii = assay: In vitro antimicrobial activity against anaerobic bacteria peptococcus prevoti 1281; assay type: functional
Staphylococcus aureus [37] = assay: In vivo effective dose against experimental infections in mice Staphylococcus aureus X1 when administered orally; assay type: functional; conditions: po
Streptococcus pneumoniae [38] = assay: In vivo effective dose against experimental infections in mice Strep. pneumoniae park when administered orally; assay type: functional; conditions: po
Mus musculus [39] = assay: Peripheral plasma levels in mice after oral administration of 100 mg/kg dose for 0.5 hr; assay type: functional, organism-based; set-up: dose 100 mg/kg
Summary of the method: (§1)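 Mice were given the compound orally and sampled for peripheral plasma at each time point. Plasma was assayed microbiologically against Micrococcus luteus seeded in Antibiotic Medium 1. Inhibition zone sizes were read, and concentrations were calculated from each compound's own standard curve. Each value is the mean of five mice per time point.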

Rattus norvegicus [40] = assay: Peripheral plasma levels in rats after oral administration of 100 mg/kg dose for 2 hr; assay type: functional, organism-based; set-up: dose 100 mg/kg
Summary of the method: (§2)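 Rats received 100 mg/kg orally and were sampled for peripheral plasma. Concentrations were measured by Micrococcus luteus agar-diffusion microbiological assay in Antibiotic Medium 1, with zone sizes converted using the standard curve for the appropriate compound. Each value is the average of three rats per time point.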

Streptococcus pneumoniae [41] = assay: In vivo effective dose against experimental infections in mice Strep. pneumoniae park when administered sc; assay type: functional
Staphylococcus aureus [42] = assay: In vivo effective dose against experimental infections in mice Staphylococcus aureus X1 when administered sc; assay type: functional
Rattus norvegicus [43] = assay: Peripheral plasma levels in rats after oral administration of 100 mg/kg dose for 0.25 hr; assay type: functional, organism-based; set-up: dose 100 mg/kg; summary of the method: as §2
Rattus norvegicus [44] = assay: Peripheral plasma levels in rats after oral administration of 100 mg/kg dose for 1 hr; assay type: functional, organism-based; set-up: dose 100 mg/kg; summary of the method: as §2
Rattus norvegicus [45] = assay: Peripheral plasma levels in rats after oral administration of 100 mg/kg dose for 4 hr; assay type: functional, organism-based; set-up: dose 100 mg/kg; summary of the method: as §2
Mus musculus [46] = assay: Peripheral plasma levels in mice after oral administration of 100 mg/kg dose for 1 hr; assay type: functional, organism-based; set-up: dose 100 mg/kg; summary of the method: as §1
Rattus norvegicus [47] = assay: Peripheral plasma levels in rats after oral administration of 100 mg/kg dose for 0.5 hr; assay type: functional, organism-based; set-up: dose 100 mg/kg; summary of the method: as §2
Mus musculus [48] = assay: Peripheral plasma levels in mice after oral administration of 100 mg/kg dose for 2 hr; assay type: functional, organism-based; set-up: dose 100 mg/kg; summary of the method: as §1

## CC[C@H]1OC(=O)C[C@@H](O)[C@H](C)[C@@H](O[C@@H]2O[C@H](C)[C@@H](O)[C@H](N(C)C)[C@H]2O)[C@@H](CCOc2ccc(-c3ccccc3)cc2)C[C@@H](C)C(=O)/C=C/C(C)=C/[C@@H]1CO[C@@H]1O[C@H](C)[C@@H](O)[C@@H](OC)[C@H]1OC
Staphylococcus aureus [1]
  MIC: 0.25 µg/mL (≈ 0.27 µM)
Streptococcus pyogenes [2]
  ED50: 25 mg/kg
[3]
  MIC: 32 µg/mL (≈ 34.6 µM)
[4]
  MIC: 4 µg/mL (≈ 4.32 µM)
Streptococcus [5]
  MIC: 0.5 µg/mL (≈ 0.54 µM)
Haemophilus influenzae [6]
  MIC: 16 µg/mL (≈ 17.3 µM)
Streptococcus pneumoniae [7]
  ED50: 37 mg/kg
Chlamydia trachomatis
  MIC: > 2 µg/mL
Staphylococcus aureus [8]
  MIC: 0.25 µg/mL (≈ 0.27 µM)
Streptococcus pneumoniae [9]
  MIC: 0.25 µg/mL (≈ 0.27 µM)
Clostridioides difficile
  MIC: < 0.5 µg/mL
Staphylococcus aureus [10]
  MIC: 0.25 µg/mL (≈ 0.27 µM)
Staphylococcus aureus [11]
  MIC: 0.25 µg/mL (≈ 0.27 µM)
Streptococcus [12]
  MIC: 0.5 µg/mL (≈ 0.54 µM)
Fusobacterium
  MIC: 2 µg/mL (≈ 2.16 µM)
Bacteroides fragilis [13]
  MIC: 4 µg/mL (≈ 4.32 µM)
[14]
  MIC: < 0.5 µg/mL
[15]
  MIC: < 0.5 µg/mL
Enterococcus faecium
  MIC: 0.5 µg/mL (≈ 0.54 µM)
Haemophilus influenzae [16]
  MIC: 16 µg/mL (≈ 17.3 µM)
Streptococcus pyogenes [17]
  ED50: > 10 mg/kg
[18]
  MIC: 128 µg/mL (≈ 138 µM)
Streptococcus pneumoniae [19]
  ED50: > 20 mg/kg
[20]
  MIC: 0.12 µg/mL (≈ 0.13 µM)
[21]
  MIC: < 0.5 µg/mL
Clostridium perfringens
  MIC: < 0.5 µg/mL
Haemophilus influenzae [22]
  MIC: 16 µg/mL (≈ 17.3 µM)
[23]
  MIC: < 0.5 µg/mL
[24]
  MIC: 2 µg/mL (≈ 2.16 µM)
Streptococcus [25]
  MIC: 2 µg/mL (≈ 2.16 µM)
Bacteroides fragilis [26]
  MIC: 2 µg/mL (≈ 2.16 µM)
Staphylococcus aureus [27]
  MIC: 0.5 µg/mL (≈ 0.54 µM)
Staphylococcus aureus [28]
  MIC: 0.25 µg/mL (≈ 0.27 µM)
Streptococcus [29]
  MIC: 0.25 µg/mL (≈ 0.27 µM)
Streptococcus pyogenes [30]
  MIC: 0.25 µg/mL (≈ 0.27 µM)
[31]
  MIC: < 0.5 µg/mL
Streptococcus pneumoniae [32]
  MIC: 32 µg/mL (≈ 34.6 µM)
Haemophilus influenzae [33]
  MIC: 16 µg/mL (≈ 17.3 µM)
Eikenella corrodens
  MIC: 2 µg/mL (≈ 2.16 µM)
Phocaeicola vulgatus
  MIC: < 0.5 µg/mL
[34]
  MIC: 0.5 µg/mL (≈ 0.54 µM)
Collinsella aerofaciens
  MIC: < 0.5 µg/mL
Cutibacterium acnes
  MIC: < 0.5 µg/mL
Clostridium septicum
  MIC: < 0.5 µg/mL
Bacteroides fragilis [35]
  MIC: 4 µg/mL (≈ 4.32 µM)
Streptococcus [36]
  MIC: 1 µg/mL (≈ 1.08 µM)
Anaerococcus prevotii
  MIC: 1 µg/mL (≈ 1.08 µM)

## CC[C@H]1OC(=O)C[C@@H](O)[C@H](C)[C@@H](O[C@@H]2O[C@H](C)[C@@H](O)[C@H](N(C)C)[C@H]2O)[C@@H](CCN2CCCCCCC2)C[C@@H](C)C(=O)/C=C/C(C)=C/[C@@H]1CO[C@@H]1O[C@H](C)[C@@H](O)[C@@H](OC)[C@H]1OC
Staphylococcus aureus [37]
  ED50: 25 mg/kg
Streptococcus pyogenes [2]
  ED50: 20 mg/kg
Streptococcus pneumoniae [38]
  ED50: > 50 mg/kg
Mus musculus [39]
  Concentration: 0.1 µg/mL
Streptococcus pneumoniae [9]
  MIC: 0.25 µg/mL (≈ 0.288 µM)
Rattus norvegicus [40]
  Concentration: 1.1 µg/mL
Streptococcus pneumoniae [41]
  ED50: > 20 mg/kg
Staphylococcus aureus [42]
  ED50: 2 mg/kg
Rattus norvegicus [43]
  Concentration: 0.3 µg/mL
Enterococcus faecium
  MIC: 4 µg/mL (≈ 4.6 µM)
Haemophilus influenzae [16]
  MIC: 8 µg/mL (≈ 9.2 µM)
Streptococcus pyogenes [17]
  ED50: 0.9 mg/kg
Rattus norvegicus [44]
  Concentration: 0.2 µg/mL
Staphylococcus aureus [27]
  MIC: 0.5 µg/mL (≈ 0.575 µM)
Streptococcus pyogenes [30]
  MIC: 0.25 µg/mL (≈ 0.288 µM)
Rattus norvegicus [45]
  Concentration: 0.2 µg/mL
[34]
  MIC: 0.5 µg/mL (≈ 0.575 µM)
Mus musculus [46]
  Concentration: 0.1 µg/mL
Rattus norvegicus [47]
  Concentration: 0.4 µg/mL
Mus musculus [48]
  Concentration: 0.1 µg/mL

— ChEMBL document CHEMBL1124186, “Synthesis and evaluation of tylosin-related macrolides modified at the aldehyde function: a new series of orally effective antibiotics” (1988)
